Laboratory results from ChEMBL document CHEMBL4619796, “Discovery of 3-Quinazolin-4(3H)-on-3-yl-2,N-dimethylpropanamides as Orally Active and Selective PI3Kα Inhibitors” (ACS Med Chem Lett, 2020).

Legend:
[1] = Inhibition of PI3K in human MCF7 cells assessed as reduction in AKT phosphorylation at residue S473 incubated for 2 hrs followed by insulin addition by ELISA; type: cell-based; settings: MCF7, 2 h
[2] = Cmax in BALB/c mouse at 10 mg/kg, po by HPLC analysis; type: ADME, organism-based; design: dose 10 mg/kg, route oral; settings: in vivo
[3] = Clearance in BALB/c mouse at 1 mg/kg, […] by HPLC analysis; type: ADME, organism-based; settings: in vivo
[4] = Oral bioavailability in BALB/c mouse at 10 mg/kg by HPLC analysis; type: ADME, organism-based; settings: in vivo
[5] = target: Phosphatidylinositol 4,5-bisphosphate 3-kinase catalytic subunit beta isoform (Homo sapiens, UniProt P42338); assay: Inhibition of PI3Kbeta in human MDA-MB-468 cells assessed as reduction in AKT phosphorylation at residue S473 measured after 30 mins by sandwich ELISA
[6] = target: T1, Phosphatidylinositol 4,5-bisphosphate 3-kinase catalytic subunit delta isoform (Homo sapiens, UniProt O00329); assay: Inhibition of PI3Kdelta in human Jeko1 cells assessed as reduction in AKT phosphorylation at residue S473 measured after 2 hrs by sandwich ELISA
T1 sequence (O00329 whole entry): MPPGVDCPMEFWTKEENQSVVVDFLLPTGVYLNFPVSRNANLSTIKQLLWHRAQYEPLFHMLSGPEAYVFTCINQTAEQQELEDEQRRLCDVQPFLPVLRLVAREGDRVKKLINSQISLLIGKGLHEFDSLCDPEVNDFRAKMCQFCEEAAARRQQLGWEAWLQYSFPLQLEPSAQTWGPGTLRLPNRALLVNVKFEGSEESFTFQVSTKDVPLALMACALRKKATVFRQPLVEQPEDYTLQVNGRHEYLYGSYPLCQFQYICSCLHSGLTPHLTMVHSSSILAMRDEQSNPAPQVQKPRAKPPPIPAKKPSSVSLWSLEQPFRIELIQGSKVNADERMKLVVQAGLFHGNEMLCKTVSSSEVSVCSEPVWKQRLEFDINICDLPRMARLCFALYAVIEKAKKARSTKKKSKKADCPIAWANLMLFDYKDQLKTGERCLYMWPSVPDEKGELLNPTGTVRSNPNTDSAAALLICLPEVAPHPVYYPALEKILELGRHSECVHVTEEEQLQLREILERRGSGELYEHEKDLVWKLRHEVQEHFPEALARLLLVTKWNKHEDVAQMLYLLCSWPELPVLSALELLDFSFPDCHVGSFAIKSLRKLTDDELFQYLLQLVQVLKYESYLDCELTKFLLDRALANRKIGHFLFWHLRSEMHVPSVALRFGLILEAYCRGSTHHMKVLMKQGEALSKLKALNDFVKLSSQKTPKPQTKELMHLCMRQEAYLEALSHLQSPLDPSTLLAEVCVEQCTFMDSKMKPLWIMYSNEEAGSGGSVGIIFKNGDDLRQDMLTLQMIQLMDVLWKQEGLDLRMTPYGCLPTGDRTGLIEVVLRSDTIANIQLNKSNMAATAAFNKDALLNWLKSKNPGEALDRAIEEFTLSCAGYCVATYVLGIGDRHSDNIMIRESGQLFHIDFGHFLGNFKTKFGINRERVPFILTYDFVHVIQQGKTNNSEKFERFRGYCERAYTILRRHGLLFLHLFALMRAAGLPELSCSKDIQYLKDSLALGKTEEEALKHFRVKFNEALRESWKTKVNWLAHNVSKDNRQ

[7] = target: Phosphatidylinositol 4,5-bisphosphate 3-kinase catalytic subunit gamma isoform (Mus musculus, UniProt Q9JHG7); assay: Inhibition of PI3Kgamma in mouse RAW264.7 cells assessed as reduction in AKT phosphorylation at residue S473 treated with mouse C5a component and measured after 3 mins
BT-474 [8] = assay: Antitumor activity against PI3KCA mutant human BT474 cells xenografted in BALB/c nude mouse assessed as tumor growth inhibition at 30 mg/kg, po administered once daily and measured after 30 days by caliper method relative to control; type: functional; settings: BT-474, po, 720 h, read-out: TGI
BT-474 [9] = assay: Antitumor activity against PI3KCA mutant human BT474 cells xenografted in po dosed BALB/c nude mouse assessed as tumor growth inhibition administered once daily and measured after 30 days by caliper method; type: functional, organism-based
Mus musculus [10] = assay: In vivo inhibition of PI3K in po dosed BALB/c nude mouse xenografted with PI3KCA mutant human BT474 cells assessed as reduction in AKT phosphorylation administered once daily measured after 1 to 4 hrs by Western blot analysis; type: functional, organism-based; settings: BT-474
How it was run: (§1)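 Mice bearing BT-474 subcutaneous xenografts were dosed orally in vehicle 0.5% MC + 0.2% Tween 80. Tumor Akt phosphorylation was assessed for time and dose dependence.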

Mus musculus [11] = assay: In vivo inhibition of PI3K in BALB/c nude mouse xenografted with PI3KCA mutant human BT474 cells assessed as reduction in AKT phosphorylation at 15 to 40 mg/kg, po administered once daily by Western blot analysis; type: functional, organism-based; settings: BT-474, TDE = time-dependent effect; how it was run: as §1
[12] = Half life in Sprague-Dawley rat at 1 mg/kg, iv by HPLC analysis; type: ADME, organism-based; settings: in vivo
[13] = Volume of distribution in Sprague-Dawley rat at 1 mg/kg, iv by HPLC analysis; type: ADME, organism-based; settings: in vivo
[14] = Dose normalized AUC (0 to last) in Sprague-Dawley rat at 3 mg/kg, po by HPLC analysis; type: ADME, organism-based; settings: in vivo
[15] = Oral bioavailability in Sprague-Dawley rat at 3 mg/kg by HPLC analysis; type: ADME, organism-based; settings: in vivo
[16] = Protein binding in human plasma measured after 4 hrs by LC-MS/MS analysis; type: ADME, cell-free; settings: read-out: PPB (converted)
[17] = Protein binding in CD-1 mouse plasma measured after 4 hrs by LC-MS/MS analysis; type: ADME, cell-free; settings: read-out: PPB (converted)
[18] = Metabolic stability in human liver microsomes assessed as parent compound remaining at 10 uM preincubated for 10 mins in water bath followed by NADPH addition and measured after 60 mins by LC-MS/MS analysis; type: ADME, Microsome; settings: read-out: Stability
[19] = Metabolic stability in Sprague-Dawley rat liver microsomes assessed as parent compound remaining at 10 uM preincubated for 10 mins in water bath followed by NADPH addition and measured after 60 mins by LC-MS/MS analysis; type: ADME, Microsome; settings: read-out: Stability
[20] = Metabolic stability in Beagle dog liver microsomes assessed as parent compound remaining at 10 uM preincubated for 10 mins in water bath followed by NADPH addition and measured after 60 mins by LC-MS/MS analysis; type: ADME, Canis lupus familiaris, Microsome; settings: read-out: Stability
[21] = Metabolic stability in CD-1 mouse liver microsomes assessed as parent compound remaining at 10 uM preincubated for 10 mins in water bath followed by NADPH addition and measured after 60 mins by LC-MS/MS analysis; type: ADME, Microsome; settings: read-out: Stability
[22] = Clearance in Beagle dog cryopreserved hepatocytes incubated for 10 mins under shaking condition by LC-MS/MS analysis; type: ADME, cell-based, Canis lupus familiaris, Hepatocyte; settings: read-out: CLH
[23] = Half life in BALB/c mouse at 1 mg/kg, iv by HPLC analysis; settings: in vivo
[24] = Volume of distribution in BALB/c mouse at 1 mg/kg, iv by HPLC analysis; settings: in vivo

Sequence of Phosphatidylinositol 4,5-bisphosphate 3-kinase catalytic subunit gamma isoform (Q9JHG7 whole entry, canonical isoform): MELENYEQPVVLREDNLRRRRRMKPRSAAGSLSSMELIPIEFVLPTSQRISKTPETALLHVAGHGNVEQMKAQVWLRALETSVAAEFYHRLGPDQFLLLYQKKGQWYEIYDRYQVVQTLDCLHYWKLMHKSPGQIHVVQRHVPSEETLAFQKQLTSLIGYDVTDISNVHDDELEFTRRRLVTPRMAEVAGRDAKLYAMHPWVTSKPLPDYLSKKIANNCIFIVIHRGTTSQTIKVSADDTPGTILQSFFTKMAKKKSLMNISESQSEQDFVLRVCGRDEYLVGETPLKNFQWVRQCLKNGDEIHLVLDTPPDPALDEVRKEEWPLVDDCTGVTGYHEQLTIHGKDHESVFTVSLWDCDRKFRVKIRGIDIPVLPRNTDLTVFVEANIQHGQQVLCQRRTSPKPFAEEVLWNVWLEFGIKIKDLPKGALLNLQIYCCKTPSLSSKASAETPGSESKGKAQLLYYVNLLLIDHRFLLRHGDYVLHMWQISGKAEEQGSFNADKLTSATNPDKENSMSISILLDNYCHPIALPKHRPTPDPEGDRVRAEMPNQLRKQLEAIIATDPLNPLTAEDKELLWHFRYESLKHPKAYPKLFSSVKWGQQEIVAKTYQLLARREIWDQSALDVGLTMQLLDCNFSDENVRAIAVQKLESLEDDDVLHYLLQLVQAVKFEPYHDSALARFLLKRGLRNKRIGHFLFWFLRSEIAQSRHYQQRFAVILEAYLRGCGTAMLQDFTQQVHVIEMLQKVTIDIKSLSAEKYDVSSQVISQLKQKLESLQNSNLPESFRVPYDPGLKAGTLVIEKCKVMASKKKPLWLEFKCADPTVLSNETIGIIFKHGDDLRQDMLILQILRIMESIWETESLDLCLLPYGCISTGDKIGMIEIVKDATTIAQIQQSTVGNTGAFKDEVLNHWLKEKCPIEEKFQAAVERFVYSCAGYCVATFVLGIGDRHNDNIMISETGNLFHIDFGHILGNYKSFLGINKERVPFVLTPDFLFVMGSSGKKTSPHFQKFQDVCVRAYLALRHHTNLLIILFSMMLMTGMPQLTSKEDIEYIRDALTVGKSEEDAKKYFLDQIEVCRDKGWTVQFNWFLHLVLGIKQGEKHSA
Sequence of Phosphatidylinositol 4,5-bisphosphate 3-kinase catalytic subunit beta isoform (P42338 whole entry, canonical isoform): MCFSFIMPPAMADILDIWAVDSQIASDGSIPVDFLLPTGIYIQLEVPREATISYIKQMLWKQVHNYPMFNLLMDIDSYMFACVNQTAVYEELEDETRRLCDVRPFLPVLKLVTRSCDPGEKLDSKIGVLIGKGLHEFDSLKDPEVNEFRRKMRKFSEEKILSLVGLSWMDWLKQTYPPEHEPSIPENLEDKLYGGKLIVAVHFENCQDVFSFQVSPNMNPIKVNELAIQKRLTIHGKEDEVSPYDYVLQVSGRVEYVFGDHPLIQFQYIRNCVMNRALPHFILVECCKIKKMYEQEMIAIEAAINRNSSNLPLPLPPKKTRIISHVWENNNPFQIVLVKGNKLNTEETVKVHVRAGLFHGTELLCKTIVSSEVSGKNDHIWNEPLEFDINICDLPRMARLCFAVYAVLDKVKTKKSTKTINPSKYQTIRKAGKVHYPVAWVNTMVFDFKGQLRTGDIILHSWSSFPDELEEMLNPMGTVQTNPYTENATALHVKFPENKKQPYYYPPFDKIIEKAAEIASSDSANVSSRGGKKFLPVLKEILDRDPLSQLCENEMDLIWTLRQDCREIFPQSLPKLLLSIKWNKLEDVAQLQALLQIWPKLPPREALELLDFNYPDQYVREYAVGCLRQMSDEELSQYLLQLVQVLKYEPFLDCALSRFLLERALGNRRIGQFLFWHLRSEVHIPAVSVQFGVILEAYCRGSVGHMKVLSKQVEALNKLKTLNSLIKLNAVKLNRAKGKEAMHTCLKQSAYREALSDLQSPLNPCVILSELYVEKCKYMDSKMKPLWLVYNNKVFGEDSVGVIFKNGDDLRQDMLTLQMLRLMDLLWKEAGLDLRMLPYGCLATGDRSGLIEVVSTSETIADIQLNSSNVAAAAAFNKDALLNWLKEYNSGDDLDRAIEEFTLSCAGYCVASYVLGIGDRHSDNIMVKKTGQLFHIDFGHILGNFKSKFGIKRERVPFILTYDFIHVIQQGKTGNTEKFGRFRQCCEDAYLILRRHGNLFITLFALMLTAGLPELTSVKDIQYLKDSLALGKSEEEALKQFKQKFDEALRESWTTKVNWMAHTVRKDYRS

## CNC(=O)[C@H](C)Cn1cnc2ccc(-c3cnc(OC)c(NS(=O)(=O)c4ccc(F)cc4Cl)c3)cc2c1=O
[1]
  IC50: 32.9 nM
[2]
  Cmax: 37 µM
[3]
  CL/F: 4.2 mL/min/kg
[4]
  bioavailability: 59.4%
[5]
  IC50: 1390 nM
[6]
  IC50: 183 nM
[7]
  IC50: > 10000 nM
BT-474 [8]
  inhibition in vivo at 30 mg/kg: 86%
BT-474 [9]
  TGI: Dose-dependent effect
Mus musculus [10]
  inhibition: Dose-dependent effect
Mus musculus [11]
  inhibition: Tde
[12]
  half-life: 1.22 h
[13]
  Vd: 0.321 L/kg
[14]
  AUClast/dose: 2711 nM·h
[15]
  bioavailability: 46.9%
[16]
  fraction unbound at 4 h: 0.014
[17]
  fraction unbound at 4 h: 0.014
[18]
  remaining at 1 h, 10 µM: 44.6%
[19]
  remaining at 1 h, 10 µM: 32%
[20]
  remaining at 1 h, 10 µM: 53.9%
[21]
  remaining at 1 h, 10 µM: 32.7%
[22]
  CLint scaled: < 44 mL/min/kg
[23]
  half-life: 0.966 h
[24]
  Vd: 0.179 L/kg
